Converted amounts (≈) assume the structure as drawn. The source made the active and inactive calls. The calls are words filed in the database; no cut-off is given here.
Key:
[1] = system: Mycobacterium tuberculosis; experiment: Antitubercular activity against Mycobacterium tuberculosis H37Rv measured after 7 days by resazurin microtiter assay; assay type: functional; details: 168 h, time 7 day
Method in brief: (§1)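 Resazurin microtiter assay with two-fold drug dilutions in complete 7H9 broth. Exponential-phase cells are diluted to a final OD600 of 0.005 in 7H9 without Tween. Incubation is 7 days at 37°C, then 0.01% resazurin is added and plates are held 24 h more. MIC is the lowest concentration preventing the blue-to-pink change. Each MIC is determined three times in duplicate experiments.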

[2] = Solubility of compound in water; assay type: physicochemical; details: buffer
[3] = system: Mycolicibacterium smegmatis; experiment: Antibacterial activity against Mycobacterium smegmatis measured after 7 days by resazurin microtiter assay; assay type: functional; details: 168 h, time 7 day; method in brief: as §1
[4] = system: Mycolicibacterium aurum; experiment: Antibacterial activity against Mycobacterium aurum measured after 7 days by resazurin microtiter assay; assay type: functional; details: 168 h, time 7 day; method in brief: as §1
[5] = system: Mycobacterium marinum; experiment: Antibacterial activity against Mycobacterium marinum measured after 7 days by resazurin microtiter assay; assay type: functional; details: 168 h, time 7 day; method in brief: as §1
[6] = system: Pseudomonas aeruginosa; experiment: Antibacterial activity against Pseudomonas aeruginosa measured after 7 days by resazurin microtiter assay; assay type: functional; details: 168 h, time 7 day
[7] = system: Acinetobacter baumannii; experiment: Antibacterial activity against Acinetobacter baumannii measured after 7 days by resazurin microtiter assay; assay type: functional; details: 168 h, time 7 day
[8] = system: Klebsiella aerogenes; experiment: Antibacterial activity against Enterobacter aerogenes measured after 7 days by resazurin microtiter assay; assay type: functional; details: 168 h, time 7 day
[9] = system: Enterobacter cloacae; experiment: Antibacterial activity against Enterobacter cloacae measured after 7 days by resazurin microtiter assay; assay type: functional; details: 168 h, time 7 day
[10] = system: Staphylococcus aureus; experiment: Antibacterial activity against Staphylococcus aureus measured after 7 days by resazurin microtiter assay; assay type: functional; details: 168 h, time 7 day
[11] = system: Klebsiella pneumoniae; experiment: Antibacterial activity against Klebsiella pneumoniae measured after 7 days by resazurin microtiter assay; assay type: functional; details: 168 h, time 7 day
[12] = system: Vero; experiment: Cytotoxicity against African green monkey Vero cells assessed as reduction in cell viability measured after 24 to 48 hrs by Celltiter-glo assay; assay type: cell-based, Chlorocebus sabaeus; details: chlorocebus sabaeus, vero; time 24-48 hrs
Method in brief: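 Vero cells are grown in DMEM with 10% FBS and seeded at 25000 cells/well. Compound is added at 1% final DMSO, with 24 and 48 h incubation. ATP is read by CellTiter-Glo luminescence. IC50 is the concentration giving a 50% drop in ATP signal versus the DMSO control.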

[13] = system: Macrophage; experiment: Cytotoxicity against human macrophages assessed as reduction in cell viability measured after 6 days by Celltiter-glo assay; assay type: cell-based; details: human, macrophage, 144 h; time 6 day
Method in brief: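 Infected human macrophages, with or without drug, are incubated 6 days. Viability is checked by visual inspection and by CellTiter-Glo ATP luminescence.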

[14] = system: Mycobacterium tuberculosis; experiment: Antitubercular activity against Mycobacterium tuberculosis H37Rv infected in human macrophages assessed as intracellular bacterial load at 0.5 MIC measured after 6 days (reference value: 5.57 to 6.43 logCFU/ml); assay type: functional, Macrophage; details: time 6 day
[15] = system: Mycobacterium tuberculosis; experiment: Antitubercular activity against Mycobacterium tuberculosis H37Rv infected in human macrophages assessed as intracellular bacterial load at MIC measured after 6 days (reference value: 5.57 to 6.43 logCFU/ml); assay type: functional, Macrophage; details: time 6 day
[16] = system: Mycobacterium tuberculosis; experiment: Antitubercular activity against Mycobacterium tuberculosis H37Rv infected in human macrophages assessed as intracellular bacterial load at 2 times MIC measured after 6 days (reference value: 5.57 to 6.43 logCFU/ml); assay type: functional, Macrophage; details: time 6 day
[17] = system: Mycobacterium tuberculosis; experiment: Antitubercular activity against Mycobacterium tuberculosis H37Rv infected in human macrophages assessed as intracellular bacterial load at 4 times MIC measured after 6 days (reference value: 5.57 to 6.43 logCFU/ml); assay type: functional, Macrophage; details: time 6 day
[18] = system: Mycobacterium tuberculosis; experiment: Antitubercular activity against Mycobacterium tuberculosis XDR measured after 7 days by resazurin microtiter assay; assay type: functional; details: 168 h, time 7 day; method in brief: as §1
[19] = system: Escherichia coli ATCC 25922; experiment: Inhibition of DNA gyrase in Escherichia coli ATCC 25922 assessed as elongation of bacterial cells at 2.5 ug/ml measured after 1.5 hrs by DAPI/FM 4-64 staining based confocal fluorescence microscopic analysis; details: dose 2.5 µg/ml
Method in brief: (§2)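 E. coli ATCC 25922 is grown in LB, and exponential cultures are treated 1.5 h at 37°C. Cells are washed in PBS, fixed 10 min in 4% PFA, and stained 20 min at room temperature with 2 µg/mL DAPI plus 1 µg/mL FM 4-64. Imaging is by confocal microscopy with a 60x oil objective.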

[20] = system: Escherichia coli ATCC 25922; experiment: Inhibition of DNA gyrase in Escherichia coli ATCC 25922 assessed as appearance of filamentous bacterial cells at 2.5 ug/ml measured after 1.5 hrs by DAPI/FM 4-64 staining based confocal fluorescence microscopic analysis; details: dose 2.5 µg/ml; method in brief: as §2
[21] = system: Escherichia coli ATCC 25922; experiment: Inhibition of DNA gyrase in Escherichia coli ATCC 25922 assessed as change in DNA morphology at 2.5 ug/ml measured after 1.5 hrs by DAPI/FM 4-64 staining based confocal fluorescence microscopic analysis; details: dose 2.5 µg/ml; method in brief: as §2
[22] = system: Mycolicibacterium smegmatis; experiment: Inhibition of DNA gyrase in Mycobacterium smegmatis assessed as elongation of bacterial cells at 2.5 ug/ml measured after 6 hrs by DAPI/FM 4-64 staining based confocal fluorescence microscopic analysis; details: dose 2.5 µg/ml
Method in brief: (§3)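 M. smegmatis is grown in 7H9, and exponential cultures are treated 6 h at 37°C. Cells are fixed 10 min in 4% PFA in PBS and stained 20 min at room temperature with 2 µg/mL DAPI and 1 µg/mL FM 4-64. Imaging is by confocal microscopy with a 60x oil objective.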

[23] = system: Mycolicibacterium smegmatis; experiment: Inhibition of DNA gyrase in Mycobacterium smegmatis assessed as segmentation of bacterial cells at 2.5 ug/ml measured after 6 hrs by DAPI/FM 4-64 staining based confocal fluorescence microscopic analysis; details: dose 2.5 µg/ml; method in brief: as §3

Structure (SMILES): CCOC(=O)c1c[nH]c2c(ccc3c([N+](=O)[O-])cc[n+]([O-])c32)c1=O
- MIC90 [1]: 39.5 µM (≈ 13 µg/mL)
- solubility [2]: Insoluble

Structure (SMILES): NCC[C@H](O)C(=O)N[C@@H]1C[C@H](N)[C@@H](O[C@H]2O[C@H](CN)[C@@H](O)[C@H](O)[C@H]2O)[C@H](O)[C@H]1O[C@H]1O[C@H](CO)[C@@H](O)[C@H](N)[C@H]1O [AMIKACIN]
- MIC90 [1]: 1.83 µM (≈ 1.07 µg/mL)
- MIC90 [3]: 0.46 µM (≈ 0.269 µg/mL)
- MIC90 [4]: 1.83 µM (≈ 1.07 µg/mL)
- MIC90 [5]: 3.66 µM (≈ 2.14 µg/mL)
- MIC90 [6]: 3.66 µM (≈ 2.14 µg/mL)
- MIC90 [7]: 14.6 µM (≈ 8.57 µg/mL)

Structure (SMILES): CCOC(=O)c1c[nH]c2c(ccc3cccnc32)c1=O
- MIC90 [1]: 24 µM (≈ 6.44 µg/mL)
- solubility [2]: Insoluble

Structure (SMILES): Cn1cc(C(=O)NN)c(=O)c2cc([N+](=O)[O-])c3cccnc3c21
- MIC90 [1]: 20.8 µM (≈ 6.51 µg/mL)
- solubility [2]: Insoluble

Structure (SMILES): CCn1cc(C(=O)Nc2ccccc2)c(=O)c2cc([N+](=O)[O-])c3cccnc3c21
- MIC90 [1]: 275 µM (≈ 107 µg/mL)
- solubility [2]: Insoluble

Structure (SMILES): CCOC(=O)c1c[nH]c2c(ccc3ccc[n+]([O-])c32)c1=O
- MIC90 [1]: 204 µM (≈ 58 µg/mL)
- solubility [2]: Insoluble

Structure (SMILES): CO[C@H]1/C=C/O[C@@]2(C)Oc3c(C)c(O)c4c(O)c(c(/C=N/N5CCN(C)CC5)c(O)c4c3C2=O)NC(=O)/C(C)=C\C=C\[C@H](C)[C@H](O)[C@@H](C)[C@@H](O)[C@@H](C)[C@H](OC(C)=O)[C@@H]1C [RIFAMPIN]
- MIC90 [1]: 0.76 µM (≈ 0.625 µg/mL)

Structure (SMILES): CCOC(=O)c1cn(CC)c2c(ccc3cccnc32)c1=O
- MIC90 [1]: 170 µM (≈ 50.3 µg/mL)
- solubility [2]: Insoluble

Structure (SMILES): O=C(O)c1c[nH]c2c(ccc3cccnc32)c1=O
- MIC90 [1]: 112 µM (≈ 27 µg/mL)
- solubility [2]: Insoluble

Structure (SMILES): CCOC(=O)c1cn(CC)c2c(cc(Cl)c3cccnc32)c1=O
- MIC90 [1]: 166 µM (≈ 55 µg/mL)
- solubility [2]: Insoluble

Structure (SMILES): Cn1cc(C(=O)O)c(=O)c2cc([N+](=O)[O-])c3cccnc3c21
- MIC90 [1]: 2.64 µM (≈ 0.79 µg/mL)
- MIC90 [3]: 11.2 µM (≈ 3.35 µg/mL)
- MIC90 [4]: 11.2 µM (≈ 3.35 µg/mL)
- MIC90 [5]: 0.7 µM (≈ 0.209 µg/mL)
- MIC90 [6]: > 100 µM
- MIC90 [7]: > 100 µM
- MIC90 [8]: 44.7 µM (≈ 13.4 µg/mL)
- MIC90 [9]: > 275 µM
- MIC90 [10]: 22.4 µM (≈ 6.69 µg/mL)
- MIC90 [11]: > 275 µM
- Activity [12]: Non-Toxic
- Activity [13]: Non-Toxic
- Activity [14]: 3.78 log10CFU/ml
- Activity [15]: 3.65 log10CFU/ml
- Activity [16]: 2.77 log10CFU/ml
- Activity [17]: 3.01 log10CFU/ml
- MIC90 [18]: 2.64 µM (≈ 0.79 µg/mL)
- solubility [2]: Insoluble
- inhibition [19]: Active
- inhibition [20]: Active
- inhibition [21]: Active
- inhibition [22]: Active
- inhibition [23]: Active

Structure (SMILES): CCn1cc(C(=O)O)c(=O)c2cc(Br)c3cccnc3c21
- MIC90 [1]: 9.39 µM (≈ 3.26 µg/mL)
- solubility [2]: Insoluble

Structure (SMILES): CCn1cc(C(=O)O)c(=O)c2cc([N+](=O)[O-])c3cccnc3c21
- MIC90 [1]: 5.84 µM (≈ 1.83 µg/mL)
- MIC90 [3]: 21.4 µM (≈ 6.69 µg/mL)
- MIC90 [4]: 10.7 µM (≈ 3.34 µg/mL)
- MIC90 [5]: 1.3 µM (≈ 0.407 µg/mL)
- MIC90 [6]: > 100 µM
- MIC90 [7]: 93.4 µM (≈ 29.2 µg/mL)
- MIC90 [8]: 42.7 µM (≈ 13.4 µg/mL)
- MIC90 [9]: > 275 µM
- MIC90 [10]: 10.7 µM (≈ 3.34 µg/mL)
- MIC90 [11]: > 275 µM
- Activity [12]: Non-Toxic
- Activity [13]: Non-Toxic
- Activity [14]: 4.19 log10CFU/ml
- Activity [15]: 3.69 log10CFU/ml
- Activity [16]: 3.21 log10CFU/ml
- Activity [17]: 3.24 log10CFU/ml
- solubility [2]: Insoluble

Structure (SMILES): CCOC(=O)c1cn(CC)c2c(cc([N+](=O)[O-])c3cccnc32)c1=O
- MIC90 [1]: 4.99 µM (≈ 1.7 µg/mL)
- MIC90 [3]: > 100 µM
- MIC90 [4]: > 100 µM
- MIC90 [5]: 0.61 µM (≈ 0.208 µg/mL)
- MIC90 [6]: > 100 µM
- MIC90 [7]: > 100 µM
- MIC90 [8]: 314 µM (≈ 107 µg/mL)
- MIC90 [9]: > 275 µM
- MIC90 [10]: 19.6 µM (≈ 6.69 µg/mL)
- MIC90 [11]: > 275 µM
- Activity [12]: Non-Toxic
- Activity [13]: Non-Toxic
- Activity [14]: 4.42 log10CFU/ml
- Activity [15]: 3.59 log10CFU/ml
- Activity [16]: 3.1 log10CFU/ml
- Activity [17]: 3 log10CFU/ml
- MIC90 [18]: 4.99 µM (≈ 1.7 µg/mL)
- solubility [2]: Insoluble

Structure (SMILES): Cn1cc(C(N)=O)c(=O)c2cc([N+](=O)[O-])c3cccnc3c21
- MIC90 [1]: 1.4 µM (≈ 0.418 µg/mL)
- solubility [2]: Insoluble

Structure (SMILES): CCOC(=O)c1cn(C)c2c(cc(N)c3cccnc32)c1=O
- MIC90 [1]: 92.1 µM (≈ 27.4 µg/mL)
- solubility [2]: Insoluble

From ChEMBL document CHEMBL4765453, “Phenanthrolinic analogs of quinolones show antibacterial activity against M. tuberculosis” (Eur J Med Chem, 2020)
